Test results taken from ChEMBL document CHEMBL5252671, “Design, synthesis and evaluation of the anti-breast cancer activity of 1,3-oxazolo[4,5-d]pyrimidine and 1,3-oxazolo[5,4-d]pyrimidine derivatives” (2023).
The source made the active and inactive calls. No cut-off for these calls is given here.

Experiments:
Format in all cases: functional
MCF7 [1] = assay: Antiproliferative activity against human MCF7 cells assessed as inhibition of cell growth at 1 X 10^-5 M measured for 48 hrs by sulforhodamine B assay relative to control; conditions: MCF7, 48 h, dose 1 10^-5M
Method in brief: (§1)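 NCI one-dose screen. Cells were seeded at 5000-40000/well in RPMI 1640 with 5% FBS and 2 mM L-glutamine and preincubated 24 h at 37 °C in 5% CO2. Compound was added at 10⁻⁵ M for 48 h. Cells were then fixed with 10% TCA, stained with sulforhodamine B, washed with 1% acetic acid, solubilized in 10 mM Tris and read as OD at 510 nm.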

MDA-MB-231 [2] = assay: Antiproliferative activity against human MDA-MB-231 cells assessed as inhibition of cell growth at 1 X 10^-5 M measured for 48 hrs by sulforhodamine B assay relative to control; conditions: MDA-MB-231, 48 h, dose 1 10^-5M; method in brief: as §1
Hs-578T [3] = assay: Antiproliferative activity against human Hs-578T cells assessed as inhibition of cell growth at 1 X 10^-5 M measured for 48 hrs by sulforhodamine B assay relative to control; conditions: dose 1 10^-5M; method in brief: as §1
BT-549 [4] = assay: Antiproliferative activity against human BT-549 cells assessed as inhibition of cell growth at 1 X 10^-5 M measured for 48 hrs by sulforhodamine B assay relative to control; conditions: BT-549, 48 h, dose 1 10^-5M; method in brief: as §1
T47D [5] = assay: Antiproliferative activity against human T47D cells assessed as inhibition of cell growth at 1 X 10^-5 M measured for 48 hrs by sulforhodamine B assay relative to control; conditions: dose 1 10^-5M; method in brief: as §1
MDA-MB-468 [6] = assay: Antiproliferative activity against human MDA-MB-468 cells assessed as inhibition of cell growth at 1 X 10^-5 M measured for 48 hrs by sulforhodamine B assay relative to control; conditions: MDA-MB-468, 48 h, dose 1 10^-5M; method in brief: as §1
MCF7 [7] = assay: Anticancer activity against human MCF7 cells measured at 48 hrs
Method in brief: (§2)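 NCI DTP five-dose screen on the breast subpanel: compound at 0.01, 0.1, 1, 10 and 100 μM for 48 h. Cell density read by sulforhodamine B (protein content). GI50, TGI and LC50 were derived from the T, T0 and C optical densities using the NCI formulas.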

MDA-MB-231 [8] = assay: Anticancer activity against human MDA-MB-231 cells measured at 48 hrs; method in brief: as §2
Hs-578T [9] = assay: Anticancer activity against human Hs-578T cells measured at 48 hrs; method in brief: as §2
BT-549 [10] = assay: Anticancer activity against human BT-549 cells measured at 48 hrs; method in brief: as §2
T47D [11] = assay: Anticancer activity against human T47D cells measured at 48 hrs; conditions: for CC50: read-out: LC50 (the source's name); method in brief: as §2
MDA-MB-468 [12] = assay: Anticancer activity against human MDA-MB-468 cells measured at 48 hrs; method in brief: as §2
MDA-MB-231 [13] = assay: Antiproliferative activity against human wild type MDA-MB-231 cells assessed as inhibition of cell growth at 10 to 30 uM measured for 24 hrs by trypan blue staining based MTT assay; conditions: dose 10-30 µM
Method in brief: (§3)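 MDA cell lines were treated with 5-iodotubercidin (1 μM or 3 μM) or with test compound (10 μM or 30 μM). Drugs were dissolved in 0.225% DMSO, which also served as vehicle control. Proliferation was measured by Trypan Blue cell counting every 24 h for several consecutive days after seeding. MTT viability compared wild-type and mutant cells.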

MDA-MB-231 [14] = assay: Antiproliferative activity against human wild type MDA-MB-231 cells assessed as inhibition of cell growth at 10 to 30 uM measured for 24 hrs in presence of 5-Iodotubercidin by trypan blue staining based MTT assay; conditions: dose 10-30 µM; method in brief: as §3
MDA-MB-231 [15] = assay: Antiproliferative activity against human wild type MDA-MB-231 cells assessed as inhibition of cell growth at 10 uM measured at 24 to 96 hrs by trypan blue staining based MTT assay; conditions: time 24-96 hrs; method in brief: as §3
MDA-MB-231 [16] = assay: Antiproliferative activity against human wild type MDA-MB-231 cells assessed as inhibition of cell growth at 3 uM measured at 24 hrs by trypan blue staining based MTT assay; method in brief: as §3
MDA-MB-231 [17] = assay: Antiproliferative activity against human wild type MDA-MB-231 cells assessed as inhibition of cell growth at 3 uM measured at 24 hrs in presence of 5-Iodotubercidin by trypan blue staining based MTT assay; method in brief: as §3
MDA-MB-231 [18] = assay: Antiproliferative activity against human wild type MDA-MB-231 cells assessed as inhibition of cell growth at 3 uM measured at 96 hrs by trypan blue staining based MTT assay; method in brief: as §3
MDA-MB-231 [19] = assay: Antiproliferative activity against human ADK-L knockdown MDA-MB-231 cells assessed as inhibition of cell growth at 1 to 3 uM measured at 24 hrs in presence of 5-iodotubercidin by trypan blue staining based MTT assay; conditions: dose 1-3 µM; method in brief: as §3
MDA-MB-231 [20] = assay: Antiproliferative activity against human wild type MDA-MB-231 cells assessed as inhibition of cell growth at 3 uM measured at 48 hrs by trypan blue staining based MTT assay; method in brief: as §3
MDA-MB-231 [21] = assay: Antiproliferative activity against human ADK-L knockdown MDA-MB-231 cells assessed as inhibition of cell growth at 1 to 3 uM measured at 24 hrs by trypan blue staining based MTT assay; conditions: dose 1-3 µM; method in brief: as §3

SMILES | inhibition at 10 µM (MCF7 [1]) [%] | inhibition at 10 µM (MDA-MB-231 [2]) [%] | inhibition at 10 µM (Hs-578T [3]) [%] | inhibition at 10 µM (BT-549 [4]) [%] | inhibition at 10 µM (T47D [5]) [%] | inhibition at 10 µM (MDA-MB-468 [6]) [%] | GI50 (MCF7 [7]) [µM] | LC50 (concentration giving 50% net cell kill) (MCF7 [7]) [µM] | TGI (MCF7 [7]) [µM] | GI50 (MDA-MB-231 [8]) [µM] | LC50 (concentration killing 50% of starting cells) (MDA-MB-231 [8]) [µM] | TGI (MDA-MB-231 [8]) [µM] | GI50 (Hs-578T [9]) [µM] | LC50 (50% lethal concentration) (Hs-578T [9]) [µM] | TGI (Hs-578T [9]) [µM] | GI50 (BT-549 [10]) [µM] | TGI (BT-549 [10]) [µM] | GI50 (T47D [11]) [µM] | TGI (T47D [11]) [µM] | CC50 (T47D [11]) [µM] | further results
c1ccc(-c2nc(N3CCNCC3)c3oc(-c4ccccc4)nc3n2)cc1 | 162 | 187 | 161 | 106 | 142 | 174 | 1.48 | 7.4 | 3.31 | 1.76 | 6.1 | 3.28 | 1.88 | 8.8 | 4.07 | 1.77 | 3.41 | 2.1 | 4.95 | > 100 | GI50 (MDA-MB-468 [12]): 1.73 µM; TGI (MDA-MB-468 [12]): 3.42 µM; Activity (MDA-MB-231 [13]): Active; Activity (MDA-MB-231 [14]): Active; Activity (MDA-MB-231 [15]): Active; Activity (MDA-MB-231 [16]): Active; Activity (MDA-MB-231 [17]): Active; Activity (MDA-MB-231 [18]): inactive; Activity (MDA-MB-231 [19]): Active
Nc1ncnc2c1c(I)cn2[C@@H]1O[C@H](CO)[C@@H](O)[C@H]1O |  |  |  |  |  |  |  |  |  |  |  |  |  |  |  |  |  |  |  |  | Activity (MDA-MB-231 [20]): Active; Activity (MDA-MB-231 [21]): Active
Cc1ccc(-c2nc3nc(-c4ccccc4)nc(N4CCCNCC4)c3o2)cc1 | 178 | 187 | 118 | 72 | 145 | 168 | 1.48 | 8.29 | 3.5 | 1.81 | 6.1 | 3.32 | 1.83 | 8.85 | 4.02 | 1.63 | 3.19 | 1.72 | 3.5 | 7.1 | LC50 (concentration giving 50% net cell kill) (BT-549 [10]): 6.25 µM; GI50 (MDA-MB-468 [12]): 1.59 µM; LC50 (concentration giving 50% net cell kill) (MDA-MB-468 [12]): 7.04 µM; TGI (MDA-MB-468 [12]): 3.35 µM
Cc1ccc(-c2nc(N3CCCNCC3)c3oc(-c4ccc(C)cc4)nc3n2)cc1 | 165 | 179 | 0 | 10 | 146 | 95 | 1.85 | 8.14 | 3.88 | 1.69 | 5.73 | 3.11 | 12.6 | 80.9 | 31.9 | 16.3 | 35 | 1.94 | 4.17 | 8.96 | LC50 (concentration giving 50% net cell kill) (BT-549 [10]): 75.2 µM; GI50 (MDA-MB-468 [12]): 1.96 µM; TGI (MDA-MB-468 [12]): 4.39 µM
